Reference: ChEMBL document CHEMBL1128453, “Peptidyl alpha-ketoheterocyclic inhibitors of human neutrophil elastase. 3. In vitro and in vivo potency of a series of peptidyl alpha-ketobenzoxazoles” (J Med Chem, 1995)

Legend:
[1] = biological target: T1, Papain (Carica papaya, UniProt P00784); assay: Binding affinity towards papain
T1 sequence (P00784 whole entry): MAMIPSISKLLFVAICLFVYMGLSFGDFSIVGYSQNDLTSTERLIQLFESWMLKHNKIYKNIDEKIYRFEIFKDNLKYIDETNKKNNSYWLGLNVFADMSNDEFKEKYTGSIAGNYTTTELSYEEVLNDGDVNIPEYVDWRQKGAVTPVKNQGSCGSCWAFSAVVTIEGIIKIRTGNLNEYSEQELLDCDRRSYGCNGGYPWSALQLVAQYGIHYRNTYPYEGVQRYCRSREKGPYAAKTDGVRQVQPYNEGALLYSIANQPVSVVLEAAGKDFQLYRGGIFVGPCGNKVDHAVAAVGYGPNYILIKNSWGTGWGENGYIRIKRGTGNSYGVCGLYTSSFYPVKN

[2] = biological target: Prothrombin (Homo sapiens, UniProt P00734); assay: Binding affinity towards thrombin
[3] = biological target: T2, Neutrophil elastase (Homo sapiens) (UniProt P08246); settings: Lung
T2 sequence (whole entry): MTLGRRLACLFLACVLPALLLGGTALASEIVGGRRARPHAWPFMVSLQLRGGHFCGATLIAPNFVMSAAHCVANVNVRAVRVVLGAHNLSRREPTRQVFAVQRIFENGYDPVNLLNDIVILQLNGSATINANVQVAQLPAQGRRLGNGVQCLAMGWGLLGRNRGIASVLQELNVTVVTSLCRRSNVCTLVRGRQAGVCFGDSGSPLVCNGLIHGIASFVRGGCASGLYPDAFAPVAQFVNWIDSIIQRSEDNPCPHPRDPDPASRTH

[4] = biological target: T3, Neutrophil elastase (Homo sapiens, UniProt P08246); assay: Inhibition of human neutrophil elastase-catalyzed hydrolysis of the synthetic substrate MeO-Suc-Ala-Ala-Pro-Val-pNa
T3 sequence (P08246 whole entry): T2 sequence (whole entry)

[5] = biological target: Serine protease 1 (Homo sapiens, UniProt P07477); assay: Binding affinity towards trypsin
Serine protease 1, sequence (P07477 whole entry): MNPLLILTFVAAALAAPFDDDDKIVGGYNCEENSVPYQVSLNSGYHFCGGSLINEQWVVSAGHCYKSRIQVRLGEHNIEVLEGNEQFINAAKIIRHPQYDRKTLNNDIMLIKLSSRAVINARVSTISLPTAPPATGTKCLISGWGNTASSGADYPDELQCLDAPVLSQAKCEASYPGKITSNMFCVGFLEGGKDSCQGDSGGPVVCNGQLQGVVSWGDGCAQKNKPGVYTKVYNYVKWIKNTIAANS

[6] = biological target: Chymotrypsinogen A (Bos taurus, UniProt P00766); assay: Binding affinity towards chymotrypsin
[7] = Percent reduction in leukocytes following elastase challenge/treatment.; format: functional; set-up: concentration or dose not given beside the values
How it was run: (§1)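 Male Syrian hamsters (90–110 g), anaesthetised with brevital sodium (30 mg/kg ip), received intratracheal HNE (400 μg in 0.01 M PBS). Test agent was given intratracheally, either admixed with the enzyme or predosed (shortest interval 6 h). Dose interval is the longest with significant lesion inhibition. At 24 h, wet lung weight/body weight and lavage red/white cells (Coulter) were measured. Results are % reduction scaled between the HNE and saline controls (p = 0.05).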

[8] = biological target: T4, Cathepsin G (Homo sapiens, UniProt P08311); assay: Binding affinity towards cathepsin G
T4 sequence (P08311 whole entry): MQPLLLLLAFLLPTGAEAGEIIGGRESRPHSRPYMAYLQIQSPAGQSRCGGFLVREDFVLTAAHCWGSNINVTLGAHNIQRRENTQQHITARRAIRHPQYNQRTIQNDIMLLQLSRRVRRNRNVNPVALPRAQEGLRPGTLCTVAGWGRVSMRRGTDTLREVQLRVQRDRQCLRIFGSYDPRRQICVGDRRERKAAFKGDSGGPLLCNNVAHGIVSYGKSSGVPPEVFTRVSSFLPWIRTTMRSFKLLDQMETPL

[9] = biological target: T5, Angiotensin-converting enzyme (Rattus norvegicus, UniProt P47820); assay: Biological activity was measured against Angiotensin I converting enzyme
T5 sequence (P47820 whole entry): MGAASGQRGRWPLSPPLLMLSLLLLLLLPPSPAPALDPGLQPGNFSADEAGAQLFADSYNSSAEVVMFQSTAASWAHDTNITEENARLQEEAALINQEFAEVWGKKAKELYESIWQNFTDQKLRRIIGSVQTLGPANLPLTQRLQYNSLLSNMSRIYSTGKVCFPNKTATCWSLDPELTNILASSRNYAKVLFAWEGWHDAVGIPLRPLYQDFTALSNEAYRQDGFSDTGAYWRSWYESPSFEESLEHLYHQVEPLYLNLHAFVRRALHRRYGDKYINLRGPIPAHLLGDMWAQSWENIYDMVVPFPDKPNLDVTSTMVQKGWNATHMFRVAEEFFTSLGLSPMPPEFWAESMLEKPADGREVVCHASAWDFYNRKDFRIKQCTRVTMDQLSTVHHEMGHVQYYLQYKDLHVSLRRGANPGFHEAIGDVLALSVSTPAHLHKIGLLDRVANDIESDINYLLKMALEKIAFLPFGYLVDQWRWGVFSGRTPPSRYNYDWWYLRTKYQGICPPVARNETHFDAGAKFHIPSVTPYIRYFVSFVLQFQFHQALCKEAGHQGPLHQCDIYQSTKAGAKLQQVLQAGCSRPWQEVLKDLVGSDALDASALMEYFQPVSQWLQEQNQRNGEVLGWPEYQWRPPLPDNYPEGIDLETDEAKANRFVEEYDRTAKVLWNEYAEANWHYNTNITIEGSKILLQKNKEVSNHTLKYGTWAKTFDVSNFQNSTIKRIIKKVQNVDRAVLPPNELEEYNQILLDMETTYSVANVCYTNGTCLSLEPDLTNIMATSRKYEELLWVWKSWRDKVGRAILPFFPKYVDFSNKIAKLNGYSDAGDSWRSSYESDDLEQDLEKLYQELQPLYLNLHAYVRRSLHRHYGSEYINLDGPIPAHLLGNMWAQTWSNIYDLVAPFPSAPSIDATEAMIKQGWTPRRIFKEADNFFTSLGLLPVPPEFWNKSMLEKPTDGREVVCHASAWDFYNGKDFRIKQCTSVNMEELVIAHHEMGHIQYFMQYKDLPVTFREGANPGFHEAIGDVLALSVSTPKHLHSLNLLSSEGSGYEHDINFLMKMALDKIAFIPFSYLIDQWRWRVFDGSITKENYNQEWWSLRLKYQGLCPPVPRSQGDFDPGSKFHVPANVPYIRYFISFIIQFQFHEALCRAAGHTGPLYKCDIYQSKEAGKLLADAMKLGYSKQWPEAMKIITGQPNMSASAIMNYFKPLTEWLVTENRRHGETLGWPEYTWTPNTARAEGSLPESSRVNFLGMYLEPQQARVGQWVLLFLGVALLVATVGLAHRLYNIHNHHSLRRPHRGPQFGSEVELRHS

[10] = Percentage reduction in erythrocytes following elastase challenge/treatment.; format: functional; set-up: concentration or dose not given beside the values; how it was run: as §1

Ki [1]: > 200 µM | Ki [2]: > 50 µM | Lw/Bw [3]: 54 | Ki [4]: 0.0002 µM | Ki [5]: > 50 µM | Ki [6]: 92 µM | Ki [8]: > 2000 µM | Ki [9]: > 200 µM
Compound: CC(C)[C@H](NC(=O)[C@@H]1CCCN1C(=O)[C@@H](NC(=O)c1ccc(C(=O)NS(=O)(=O)c2ccc(Cl)cc2)cc1)C(C)C)C(=O)c1nc2cc(C(N)=O)ccc2o1
Reduction [7]: 53% | Reduction [10]: 64%
